An excerpt weighted towards active compounds, which were near 4.6% of everything screened.
CHO parental Ca = signal in parental CHO cells, OX1R antagonist counter-screen | parental CHO-K1, ATP-induced calcium, Fluo-8 fluorescence | inhibition, % at 5.6 µM | actives 0.63% (n = 330,000);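 active = inhibition above that plate's mean sample inhibition plus 3 SD, cut at about 26% in these data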
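test system = CHO parental line | reagent = ATP stimulus | measured by = intracellular calcium via Fluo-8 no-wash fluorescent dye | control set = ATP and no-ATP DMSO wells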
TAAR1 antag = human TAAR1 antagonism. Q96RJ0. CHO RD-HGA16 TAAR1, Fluo-8 calcium fluorescence, antagonist. actives 1.5% (n = 360,000). inhibition, % at 3 µM;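 active = inhibition above a per-plate cutoff, the mean inhibition of test compounds on that plate plus 3 SD, cut at about 49% in these data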
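Material: RD-HGA16 CHO cells with stable hTAAR1 and Gα16; Dosing: single nominal final test compound concentration of 3 µM; Schedule: seeding 17-24 h prior, 75-min 37 °C, 30-min RT dye loading; Detection: kinetic Fluo-8 calcium fluorescence measurement; Measure: % inhibition from peak post-agonist over basal fluorescence ratio; Benchmarks: vehicle and agonist controls.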
TAAR1 ag = human TAAR1 agonism; Q96RJ0; CHO RD-HGA16 TAAR1, Fluo-8 calcium fluorescence; vehicle wells 0%, saturating PEA agonist 100%; activation, % at 3 µM; actives 0.99% (n = 360,000);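 active = activation above the mean activation of all test compounds in the run plus 3 SD, cut at about 38% in these data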
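Assay system – CHO-derived RD-HGA16 cells with stable Gα16 and human TAAR1 · Compound dosing – one-point dosing at 3 µM (nominal) · Incubation – 17-24 h seeding, 75 min 37 °C dye, 30 min RT · Measured by – kinetic Fluo-8 calcium fluorescence · Control set – DMSO vehicle as 0%, PEA at EC100 as 100% · Repeats – single well for each compound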
OX1R antag-1 = blocks the human orexin 1 receptor; O43613; OX1R-expressing cells, FRET antagonist read-out; inhibition, % at 6.6 µM; actives 1.8% (n = 330,000); in the data active = inhibition mostly above about 38%, no sharp cut-off; inactive = mostly below about 40%
Target sequence (O43613 whole entry, looked up): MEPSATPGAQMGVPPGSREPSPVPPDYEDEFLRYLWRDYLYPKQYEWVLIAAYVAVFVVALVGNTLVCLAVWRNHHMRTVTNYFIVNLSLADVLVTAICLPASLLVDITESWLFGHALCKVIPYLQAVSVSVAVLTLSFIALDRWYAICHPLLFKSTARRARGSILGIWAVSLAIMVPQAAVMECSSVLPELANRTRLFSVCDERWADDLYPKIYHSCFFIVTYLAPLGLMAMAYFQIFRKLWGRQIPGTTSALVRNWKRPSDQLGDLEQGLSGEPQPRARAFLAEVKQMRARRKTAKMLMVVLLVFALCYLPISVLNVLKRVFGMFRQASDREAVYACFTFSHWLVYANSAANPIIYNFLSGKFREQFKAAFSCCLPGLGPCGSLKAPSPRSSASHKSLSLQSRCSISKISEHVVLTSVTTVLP
OX1R antag-2 = antagonists of human orexin 1 receptor. O43613. CHO/OX1R cells, Fluo-8 calcium fluorescence, orexin A. inhibition, % at 5 µM. actives 0.43% (n = 330,000). AID 434989;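 active = inhibition above its plate's threshold, mean inhibition of all tested compounds on the plate plus 3 SD, cut at about 37% in these data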
GPR7 antagonist = human neuropeptides B/W receptor 1 antagonism; P48145; AID 1861; actives 1.1% (n = 290,000); inhibition, % at 4.4 µM; GPR7-expressing cells, fluorescence antagonist assay; in the data active = inhibition above about 16%, passing the limit was not always enough;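 note: cells stimulated with the agonist NPW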
GPR7 antag cf = human GPR7 antagonism, confirmation assay | AID 1952 | actives 52% (n = 2,400) | shares compounds with GPR7 antagonist | GPR7-expressing cells, calcium fluorescence antagonist mode | inhibition, % at 4.4 µM; in the data active = inhibition above about 24%;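 note: stimulated with the GPR7 agonist NPW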
MCHR1 antagonist = antagonizes human MCHR1, a GPR7 antagonist counter-screen | shares compounds with GPR7 antagonist | MCHR1-expressing cells, fluorescence antagonist assay | inhibition, % at 4.4 µM | actives 62% (n = 2,400) | AID 2148; in the data active = inhibition above about 22%
Numbers stand for hits.

Screening CCOc1ccc(NC(=S)N2CCC(NC(=O)C3CCCCC3)CC2)cc1 returned CHO parental Ca inactive, TAAR1 antag inactive, TAAR1 ag inactive, OX1R antag-1 inactive, OX1R antag-2 inactive, GPR7 antagonist 28, GPR7 antag cf inactive and MCHR1 antagonist inactive.
For O=[N+]([O-])c1ccc(C2=CSC3=NCCN23)cc1 the results were CHO parental Ca inactive, TAAR1 antag inactive, TAAR1 ag inactive, OX1R antag-1 47 and OX1R antag-2 inactive.
O=C(C[C@H]1CC[C@H]2[C@@H](COC[C@@H](O)CN2S(=O)(=O)c2ccc(F)cc2)O1)N[C@@H]1CCN(Cc2ccccc2)C1 was read as TAAR1 antag inactive and TAAR1 ag inactive.
Screening CC1(C)CC(=O)c2c(O)cc(OCC(=O)Nc3ccc(S(N)(=O)=O)cc3)cc2O1 returned CHO parental Ca inactive, TAAR1 antag inactive, TAAR1 ag inactive, OX1R antag-1 inactive, OX1R antag-2 inactive and GPR7 antagonist inactive.
Screening CSc1ccc(OC2(C)CCN(Cc3ccc(C(C)C)cc3)C2)cc1 (configuration not stated) returned TAAR1 antag inactive and TAAR1 ag inactive.
`CSc1nccc(-c2nn(-c3ccc(C)cc3)ccc2=O)n1` gave CHO parental Ca inactive, TAAR1 antag inactive, TAAR1 ag inactive, OX1R antag-1 inactive, OX1R antag-2 inactive and GPR7 antagonist inactive.
Screening COc1ccc(NC(=O)CN(C)C(=O)c2cccc(S(=O)(=O)N3CCN(Cc4ccccc4)CC3)c2)cc1 returned CHO parental Ca inactive, OX1R antag-1 inactive, OX1R antag-2 inactive, GPR7 antagonist 35, GPR7 antag cf 31 and MCHR1 antagonist 46.
Screening O=S(=O)(c1cnc(Cl)c(Cl)c1)N1CCCc2ccccc21 returned CHO parental Ca inactive, TAAR1 antag inactive, TAAR1 ag inactive, OX1R antag-1 inactive, OX1R antag-2 inactive, GPR7 antagonist 30, GPR7 antag cf 61 and MCHR1 antagonist 52.
Cc1cc(NS(=O)(=O)c2ccc(Nc3nc(-c4sc(C)nc4C)cs3)cc2)no1 was read as GPR7 antagonist inactive.
For Cc1cc(N2CCN(CC(C)(C)O)C[C@@H]2C)ccc1N1CCN(CC(C)(C)O)[C@@H](C)C1 the results were TAAR1 antag inactive and TAAR1 ag inactive.
For Cc1cc2c(c(C)c1Cl)C(c1ccc3c(c1)OCO3)CC(=O)O2 (configuration not stated) the results were CHO parental Ca inactive, TAAR1 antag inactive, TAAR1 ag inactive, OX1R antag-1 inactive and OX1R antag-2 inactive.
Screening O=C(N/N=C/c1cc(Cl)cc([N+](=O)[O-])c1O)c1ccccc1NS(=O)(=O)c1cccs1 returned CHO parental Ca inactive, TAAR1 antag inactive, TAAR1 ag inactive, OX1R antag-1 inactive, OX1R antag-2 inactive and GPR7 antagonist inactive.
`COc1ccc(/C=C2\SC(=O)N(CC(=O)Nc3ccc(F)cc3)C2=O)cc1O` gave CHO parental Ca inactive, TAAR1 antag inactive, TAAR1 ag inactive, OX1R antag-1 inactive, OX1R antag-2 inactive, GPR7 antagonist 29, GPR7 antag cf inactive and MCHR1 antagonist inactive.
Screening Cc1ccc(C)c(N2CCN(CCCNC(=O)Cn3cccc3C(=O)c3ccccc3C)CC2)c1 returned CHO parental Ca inactive, TAAR1 antag inactive, TAAR1 ag inactive, OX1R antag-1 inactive, OX1R antag-2 inactive, GPR7 antagonist 28, GPR7 antag cf 36 and MCHR1 antagonist 65.
Screening Cc1ccc(NC(Cc2cc(C)no2)c2ccccc2)cc1 (configuration not stated) returned CHO parental Ca inactive, TAAR1 antag inactive, TAAR1 ag inactive, OX1R antag-1 inactive, OX1R antag-2 inactive, GPR7 antagonist 40.5, GPR7 antag cf 34.2 and MCHR1 antagonist inactive.
COc1cc(/C=C2\N=C(c3ccccc3)OC2=O)ccc1OC(C)=O was read as CHO parental Ca inactive, TAAR1 antag inactive, TAAR1 ag inactive, OX1R antag-1 inactive, OX1R antag-2 inactive, GPR7 antagonist 25.0, GPR7 antag cf inactive and MCHR1 antagonist inactive.
For COc1ccc(C(C(=O)NC2CCCCC2)N(C(=O)c2ccco2)c2ccccc2OC)cc1 (configuration not stated) the results were CHO parental Ca inactive, TAAR1 antag inactive, TAAR1 ag inactive, OX1R antag-1 inactive, OX1R antag-2 inactive, GPR7 antagonist 28.6, GPR7 antag cf inactive and MCHR1 antagonist inactive.
`Cc1ccc(S(=O)(=O)N(C)c2ccc(OCC(=O)Nc3cccc(-n4cnnn4)c3C)cc2)cc1` gave CHO parental Ca inactive, TAAR1 antag inactive, TAAR1 ag inactive, OX1R antag-1 inactive, OX1R antag-2 inactive, GPR7 antagonist 21.6, GPR7 antag cf inactive and MCHR1 antagonist 33.2.
For COc1ccc(F)cc1C(=O)C1CCCN(Cc2cn(C)c3ccccc23)C1 (configuration not stated) the results were CHO parental Ca inactive, TAAR1 antag inactive, TAAR1 ag inactive, OX1R antag-1 inactive, OX1R antag-2 inactive, GPR7 antagonist 24, GPR7 antag cf 33 and MCHR1 antagonist 30.
`CCCCCc1c(-c2cccc(OC)c2)ncn1CCc1ccccc1OC` gave TAAR1 antag inactive and TAAR1 ag inactive.
For CCCCn1c(O)c2n(c1=O)Cc1ccccc1N=C2c1ccccc1 the results were TAAR1 antag inactive and TAAR1 ag inactive.
Screening Cc1cccc(C(=O)N(CCc2ccccc2)Cc2ccccc2)c1[N+](=O)[O-] returned CHO parental Ca inactive, TAAR1 antag inactive, TAAR1 ag inactive, OX1R antag-1 inactive, OX1R antag-2 inactive, GPR7 antagonist 24.1, GPR7 antag cf 24.4 and MCHR1 antagonist 66.9.
`CCCN(CC(=O)Nc1ccccc1C)C(=O)c1cc2ccccc2oc1=O` gave TAAR1 antag inactive and TAAR1 ag inactive.
`Cc1ccccc1-c1cccc2c3c([nH]c12)[C@@H]1C[C@H]2[C@@H](C(=O)N1CC3)[C@H](C)ON2C` gave TAAR1 antag inactive and TAAR1 ag inactive.
For CC(C)[C@@H](C(=O)OCC(=O)Nc1ccc2c(c1)OCO2)N1C(=O)c2ccccc2C1=O the results were CHO parental Ca inactive, TAAR1 antag inactive, TAAR1 ag inactive, OX1R antag-1 inactive, OX1R antag-2 inactive and GPR7 antagonist inactive.
CCCCN1C(=O)C(CC(=O)NCCN2CCOCC2)CC(C(=O)N(C(C)C)C(C)C)=C1C (configuration not stated) was read as TAAR1 antag inactive and TAAR1 ag inactive.
`CC(=O)Nc1ccc(S(=O)(=O)N(CCCN2CCOCC2)Cc2cccs2)cc1` gave CHO parental Ca inactive, TAAR1 antag inactive, TAAR1 ag inactive, OX1R antag-1 inactive, OX1R antag-2 inactive, GPR7 antagonist 24.9, GPR7 antag cf inactive and MCHR1 antagonist inactive.

Screens from PubChem BioAssay.
